Measured values taken from ChEMBL document CHEMBL4190388, “Discovery and Optimization of Indolyl-Containing 4-Hydroxy-2-Pyridone Type II DNA Topoisomerase Inhibitors Active against Multidrug Resistant Gram-negative Bacteria” (J Med Chem, 2018).
In brackets after ≈: the same amount, converted by molar mass.

Key:
[1] = test system: Escherichia coli; test: Antibacterial activity against fluoroquinolone resistant Escherichia coli SKM18 by CLSI M100-S17 protocol based method; type: functional
[2] = test system: Escherichia coli; test: Antibacterial activity against wild type Escherichia coli ATCC 25922 by CLSI M100-S17 protocol based method; type: functional
[3] = test system: Escherichia coli; test: Antibacterial activity against quinolone resistance Escherichia coli isolate ELZ4251 harboring gyrA/parC mutant by CLSI M100-S17 protocol based method; type: functional
[4] = test system: Acinetobacter baumannii; test: Antibacterial activity against wild type Acinetobacter baumannii ATCC BAA-747 by CLSI M100-S17 protocol based method; type: functional
[5] = test system: Acinetobacter baumannii; test: Antibacterial activity against fluoroquinolone resistant Acinetobacter baumannii isolate MMX2240 by CLSI M100-S17 protocol based method; type: functional
[6] = test system: Klebsiella pneumoniae; test: Antibacterial activity against wild type Klebsiella pneumoniae ATCC 35657 by CLSI M100-S17 protocol based method; type: functional
[7] = test system: Escherichia coli; test: Antibacterial activity against wild type Escherichia coli ATCC 25922 in presence of HSA by CLSI M100-S17 protocol based method; type: functional
[8] = test system: Escherichia coli; test: Antibacterial activity against Escherichia coli SKM11 by CLSI M100-S17 protocol based method; type: functional
[9] = test system: Escherichia coli; test: Antibacterial activity against wild type Escherichia coli 1609 by CLSI M100-S17 protocol based method; type: functional
[10] = target: DNA gyrase subunit A (Escherichia coli K-12, UniProt P0AES4); test: Inhibition of His tagged Escherichia coli ATCC 25922 DNA gyrase A SD-LY mutant expressed in Escherichia coli BL21 (DE3) pLysS cells assessed as reduction in enzyme-mediated supercoiling of relaxed plasmid DNA pNO1 after 30 mins in presence of biotinylated TFO1 by fluorescence assay
[11] = Inhibition of His tagged Escherichia coli ATCC 25922 DNA gyrase A expressed in Escherichia coli BL21 (DE3) pLysS cells assessed as reduction in enzyme-mediated supercoiling of relaxed plasmid DNA pNO1 after 30 mins in presence of biotinylated TFO1 by fluorescence assay
[12] = Inhibition of Escherichia coli DNA topoisomerase 4 assessed as reduction in decatenation activity using kinetoplast concatenated DNA as substrate after 30 mins by picogreen dye based fluorescence assay
[13] = Fraction unbound in mouse plasma at 1 uM by equilibrium dialysis method; type: ADME, cell-free
[14] = test system: Escherichia coli; test: Antibacterial activity against Escherichia coli infected in cyclophosphamide treated neutropenic CD1 mouse septicemia model assessed as mouse survival at 20 mg/kg, iv dosed at 1 hr post infection followed by redosing at 5 hrs post infection measured at 96 hrs post infection relative to control; type: functional
Method in brief: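 Female CD-1 mice were made neutropenic with cyclophosphamide ip, 150 mg/kg on day −4 and 100 mg/kg on day −1. […] Compound was given iv in 3% DMSO/saline at 1 and 5 h postinfection, n = 6 per group. Percent survival was scored at 96 h postinfection.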

[15] = test system: Escherichia coli; test: Antibacterial activity against quinolone resistant Escherichia coli by broth microdilution method; type: functional; details: Escherichia coli; for MIC: read-out: MIC
Method in brief: (§1)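 MICs were determined by CLSI broth methods, except that organisms were grown in brain–heart–infusion medium. The panel comprised wild-type and resistant E. coli and A. baumannii strains, including 12 strains whose details are given by reference.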

[16] = test system: Escherichia coli; test: Antibacterial activity against wild type Escherichia coli by broth microdilution method; type: functional; method in brief: as §1
[17] = test system: Escherichia coli; test: Antibacterial activity against beta-lactam resistant Escherichia coli by broth microdilution method; type: functional; details: Escherichia coli; for MIC: read-out: MIC; method in brief: as §1
[18] = test system: Escherichia coli; test: Antibacterial activity against aminoglycoside resistant Escherichia coli by broth microdilution method; type: functional; details: Escherichia coli; for MIC: read-out: MIC; method in brief: as §1
[19] = test system: Escherichia coli; test: Antibacterial activity against multidrug resistant Escherichia coli by broth microdilution method; type: functional; details: Escherichia coli; for MIC: read-out: MIC; method in brief: as §1
[20] = test system: Acinetobacter baumannii; test: Antibacterial activity against wild type Acinetobacter baumannii by broth microdilution method; type: functional; method in brief: as §1
[21] = test system: Acinetobacter baumannii; test: Antibacterial activity against aminoglycoside resistant Acinetobacter baumannii by broth microdilution method; type: functional; details: Acinetobacter baumannii; for MIC: read-out: MIC; method in brief: as §1
[22] = test system: Acinetobacter baumannii; test: Antibacterial activity against quinolone resistant Acinetobacter baumannii by broth microdilution method; type: functional; details: Acinetobacter baumannii; for MIC: read-out: MIC; method in brief: as §1
[23] = test system: Acinetobacter baumannii; test: Antibacterial activity against beta-lactam resistant Acinetobacter baumannii by broth microdilution method; type: functional; details: Acinetobacter baumannii; for MIC: read-out: MIC; method in brief: as §1
[24] = test system: Acinetobacter baumannii; test: Antibacterial activity against carbapenem resistant Acinetobacter baumannii by broth microdilution method; type: functional; details: Acinetobacter baumannii; for MIC: read-out: MIC; method in brief: as §1
[25] = test system: Acinetobacter baumannii; test: Antibacterial activity against multidrug resistant Acinetobacter baumannii by broth microdilution method; type: functional; details: Acinetobacter baumannii; for MIC: read-out: MIC; method in brief: as §1
[26] = test system: Escherichia coli; test: Selectivity ratio of MIC for wild type Escherichia coli ATCC 25922 in presence of HSA to MIC for wild type Escherichia coli ATCC 25922; type: functional
[27] = test system: Mus musculus; test: Terminal half life in CD1 mouse plasma at 10 mg/kg, iv by LC-MS/MS analysis; type: ADME, organism-based; details: in vivo
[28] = test system: Mus musculus; test: AUC (0 to 24 hrs) in CD1 mouse plasma at 10 mg/kg, iv by LC-MS/MS analysis; type: ADME, organism-based; design: time < 24 hr, dose 10 mg/kg, route intravenous; details: in vivo
Method in brief: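 CD-1 mice given a single 10 mg/kg iv dose (n = 3), in either 10% DMSO plus 1% Tween 80 in pH 8.0 phosphate buffer or 20% (2-hydroxypropyl)-β-cyclodextrin in pH 4.0 citrate buffer; plasma exposure measured.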

[29] = test system: Mus musculus; test: Volume of distribution at steady state in CD1 mouse plasma at 10 mg/kg, iv by LC-MS/MS analysis; type: ADME, organism-based; details: in vivo
[30] = Oral bioavailability in CD1 mouse plasma by LC-MS/MS analysis; type: ADME, organism-based

Chain of DNA gyrase subunit A (P0AES4 2-875 limits assumed): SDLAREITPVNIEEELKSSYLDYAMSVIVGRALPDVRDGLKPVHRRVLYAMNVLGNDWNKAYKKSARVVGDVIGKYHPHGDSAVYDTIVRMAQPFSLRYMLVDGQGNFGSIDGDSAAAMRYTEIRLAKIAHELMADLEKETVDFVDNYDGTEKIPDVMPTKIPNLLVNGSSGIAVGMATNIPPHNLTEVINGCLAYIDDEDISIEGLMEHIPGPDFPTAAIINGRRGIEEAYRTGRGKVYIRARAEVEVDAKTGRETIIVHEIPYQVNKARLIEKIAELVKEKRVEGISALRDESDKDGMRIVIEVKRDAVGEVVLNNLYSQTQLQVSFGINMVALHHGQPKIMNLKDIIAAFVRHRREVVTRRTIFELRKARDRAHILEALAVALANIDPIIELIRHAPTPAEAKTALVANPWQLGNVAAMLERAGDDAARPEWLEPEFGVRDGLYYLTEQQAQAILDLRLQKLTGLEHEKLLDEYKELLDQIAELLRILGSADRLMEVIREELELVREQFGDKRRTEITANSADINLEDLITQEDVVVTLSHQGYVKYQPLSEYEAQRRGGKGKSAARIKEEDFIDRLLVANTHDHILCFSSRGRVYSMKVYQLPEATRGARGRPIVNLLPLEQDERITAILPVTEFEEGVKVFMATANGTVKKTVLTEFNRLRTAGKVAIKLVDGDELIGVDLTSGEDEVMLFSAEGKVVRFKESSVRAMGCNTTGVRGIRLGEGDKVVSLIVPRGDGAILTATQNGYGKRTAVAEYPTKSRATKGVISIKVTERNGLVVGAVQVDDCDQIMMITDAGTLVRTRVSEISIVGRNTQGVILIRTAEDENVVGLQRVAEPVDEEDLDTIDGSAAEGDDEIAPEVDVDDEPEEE

CCNCc1cc2cc3c(cc2n1C)CCCc1c-3[nH]c(=O)c(C(=O)O)c1O
MIC [1]: 0.39 µg/mL (≈ 1.02 µM) | MIC [2]: 0.39 µg/mL (≈ 1.02 µM) | MIC [3]: 1.6 µg/mL (≈ 4.19 µM) | MIC [4]: 0.78 µg/mL (≈ 2.04 µM) | MIC [5]: 1.6 µg/mL (≈ 4.19 µM) | MIC [6]: 0.78 µg/mL (≈ 2.04 µM) | MIC [7]: 6.3 µg/mL | MIC [8]: 1.6 µg/mL (≈ 4.19 µM) | MIC [9]: 1.6 µg/mL (≈ 4.19 µM) | IC50 [10]: 760 nM | IC50 [11]: 56 to 100 nM | IC50 [12]: 2900 nM | Fu [13]: 0.17 | survival at 20 mg/kg [14]: 83% | MIC50 [15]: 1 µg/mL (≈ 2.62 µM) | MIC90 [15]: 1 µg/mL (≈ 2.62 µM) | MIC [15]: 0.25 to 1 µg/mL (≈ 0.655 to 2.62 µM) | MIC50 [16]: 1 µg/mL (≈ 2.62 µM) | MIC90 [16]: 1 µg/mL (≈ 2.62 µM) | MIC50 [17]: 1 µg/mL (≈ 2.62 µM) | MIC90 [17]: 1 µg/mL (≈ 2.62 µM) | MIC [17]: 0.25 to 1 µg/mL (≈ 0.655 to 2.62 µM) | MIC50 [18]: 1 µg/mL (≈ 2.62 µM) | MIC90 [18]: 1 µg/mL (≈ 2.62 µM) | MIC [18]: 0.25 to 1 µg/mL (≈ 0.655 to 2.62 µM) | MIC50 [19]: 1 µg/mL (≈ 2.62 µM) | MIC90 [19]: 1 µg/mL (≈ 2.62 µM) | MIC [19]: 0.25 to 1 µg/mL (≈ 0.655 to 2.62 µM) | MIC50 [20]: 2 µg/mL (≈ 5.24 µM) | MIC90 [20]: 16 µg/mL (≈ 41.9 µM) | MIC50 [21]: 2 µg/mL (≈ 5.24 µM) | MIC90 [21]: 16 µg/mL (≈ 41.9 µM) | MIC [21]: 0.25 to 32 µg/mL (≈ 0.655 to 83.9 µM) | MIC50 [22]: 2 µg/mL (≈ 5.24 µM) | MIC90 [22]: 16 µg/mL (≈ 41.9 µM) | MIC [22]: 0.25 to 32 µg/mL (≈ 0.655 to 83.9 µM) | MIC50 [23]: 2 µg/mL (≈ 5.24 µM) | MIC90 [23]: 16 µg/mL (≈ 41.9 µM) | MIC [23]: 0.25 to 32 µg/mL (≈ 0.655 to 83.9 µM) | MIC50 [24]: 2 µg/mL (≈ 5.24 µM) | MIC90 [24]: 16 µg/mL (≈ 41.9 µM) | MIC [24]: 0.25 to 32 µg/mL (≈ 0.655 to 83.9 µM) | MIC50 [25]: 2 µg/mL (≈ 5.24 µM) | MIC90 [25]: 16 µg/mL (≈ 41.9 µM) | MIC [25]: 0.25 to 32 µg/mL (≈ 0.655 to 83.9 µM)

CC(C)NCc1cc2cc3c(cc2n1C)CCCc1c-3[nH]c(=O)c(C(=O)O)c1O
MIC [1]: 0.39 µg/mL (≈ 0.986 µM) | MIC [2]: 0.78 µg/mL (≈ 1.97 µM) | MIC [3]: 1.6 µg/mL (≈ 4.05 µM) | MIC [4]: 0.78 µg/mL (≈ 1.97 µM) | MIC [5]: 0.78 µg/mL (≈ 1.97 µM) | MIC [6]: 0.78 µg/mL (≈ 1.97 µM) | MIC [7]: 3.1 µg/mL | Ratio [26]: 4 - 16 | beta t1/2 [27]: 11 h | AUC [28]: 1810 ng·h/mL | Vdss [29]: 69 L/kg | bioavailability [30]: 44% | Fu [13]: 0.16 | survival at 20 mg/kg [14]: 83% | MIC50 [15]: 0.5 µg/mL (≈ 1.26 µM) | MIC90 [15]: 1 µg/mL (≈ 2.53 µM) | MIC [15]: 0.25 to 1 µg/mL (≈ 0.632 to 2.53 µM) | MIC50 [16]: 0.5 µg/mL (≈ 1.26 µM) | MIC90 [16]: 1 µg/mL (≈ 2.53 µM) | MIC50 [17]: 0.5 µg/mL (≈ 1.26 µM) | MIC90 [17]: 1 µg/mL (≈ 2.53 µM) | MIC [17]: 0.25 to 1 µg/mL (≈ 0.632 to 2.53 µM) | MIC50 [18]: 0.5 µg/mL (≈ 1.26 µM) | MIC90 [18]: 1 µg/mL (≈ 2.53 µM) | MIC [18]: 0.25 to 1 µg/mL (≈ 0.632 to 2.53 µM) | MIC50 [19]: 0.5 µg/mL (≈ 1.26 µM) | MIC90 [19]: 1 µg/mL (≈ 2.53 µM) | MIC [19]: 0.25 to 1 µg/mL (≈ 0.632 to 2.53 µM) | MIC50 [20]: 2 µg/mL (≈ 5.06 µM) | MIC90 [20]: 16 µg/mL (≈ 40.5 µM) | MIC50 [21]: 2 µg/mL (≈ 5.06 µM) | MIC90 [21]: 16 µg/mL (≈ 40.5 µM) | MIC [21]: 0.25 to 32 µg/mL (≈ 0.632 to 80.9 µM) | MIC50 [22]: 2 µg/mL (≈ 5.06 µM) | MIC90 [22]: 16 µg/mL (≈ 40.5 µM) | MIC [22]: 0.25 to 32 µg/mL (≈ 0.632 to 80.9 µM) | MIC50 [23]: 2 µg/mL (≈ 5.06 µM) | MIC90 [23]: 16 µg/mL (≈ 40.5 µM) | MIC [23]: 0.25 to 32 µg/mL (≈ 0.632 to 80.9 µM) | MIC50 [24]: 2 µg/mL (≈ 5.06 µM) | MIC90 [24]: 16 µg/mL (≈ 40.5 µM) | MIC [24]: 0.25 to 32 µg/mL (≈ 0.632 to 80.9 µM) | MIC50 [25]: 2 µg/mL (≈ 5.06 µM) | MIC90 [25]: 16 µg/mL (≈ 40.5 µM) | MIC [25]: 0.25 to 32 µg/mL (≈ 0.632 to 80.9 µM)
